Results from ChEMBL document CHEMBL3046016, “Antifeedant and growth inhibitory effects of some neo-clerodane diterpenoids isolated from Clerodendron species (Verbenaceae) on Earias vitella and Spodoptera litura” (2003).

Legend:
Assay type in all cases: functional
Earias vittella [1] = test: Insecticidal activity against third-instar larval stage of Earias vitella assessed as total larval duration time at 10 ug/cm3 administered through artificial diet containing Abelmoschus esculentus seed powder (reference value: 8.2 +/- 0.48 days)
Spodoptera litura [2] = test: Antifeedant activity against third-instar larval stage of Spodoptera litura in compound-treated castor leaves assessed as decrease in diet consumption at 5 ug/cm2 after 24 hr by no-choice leaf disk assay relative to acetone-treated control; parameters: scale not given: the % may be the effect or the level left
In short: (§1)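 Larvae were reared on castor leaves at 25 ± 2 °C. In a no-choice test, compound in acetone was painted on the abaxial side of castor leaf disks and air-dried. Five freshly molted third-instar larvae, starved 4 h, were placed per Petri dish with wet cotton. There were five replicates. After 24 h, consumed leaf area was read on a leaf area meter. %AF = 100 − (treated/control)×100.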

Spodoptera litura [3] = test: Antifeedant activity against third-instar larval stage of Spodoptera litura in compound-treated castor leaves assessed as decrease in diet consumption at 10 ug/cm2 after 24 hr by no-choice leaf disk assay relative to acetone-treated control; parameters: scale not given: the % may be the effect or the level left; in short: as §1
Spodoptera litura [4] = test: Insecticidal activity against female adult Spodoptera litura in compound-treated castor leaves assessed as adult longevity time at 5 ug/cm2 (reference value: 10 +/- 0.63 days)
Spodoptera litura [5] = test: Insecticidal activity against female adult Spodoptera litura in compound-treated castor leaves assessed as adult longevity time at 10 ug/cm2 (reference value: 10 +/- 0.63 days)
Spodoptera litura [6] = test: Insecticidal activity against male adult Spodoptera litura in compound-treated castor leaves assessed as adult longevity time at 5 ug/cm2 (reference value: 9.4 +/- 0.48 days)
Spodoptera litura [7] = test: Insecticidal activity against male adult Spodoptera litura in compound-treated castor leaves assessed as adult longevity time at 10 ug/cm2 (reference value: 9.4 +/- 0.48 days)
Spodoptera litura [8] = test: Insecticidal activity against adult Spodoptera litura in compound-treated castor leaves assessed as adult deformity at 5 ug/cm2 relative to control
Spodoptera litura [9] = test: Insecticidal activity against adult Spodoptera litura in compound-treated castor leaves assessed as adult deformity at 10 ug/cm2 relative to control
Spodoptera litura [10] = test: Insecticidal activity against adult Spodoptera litura in compound-treated castor leaves assessed as adult emergence at 5 ug/cm2 relative to control
Spodoptera litura [11] = test: Insecticidal activity against adult Spodoptera litura in compound-treated castor leaves assessed as adult emergence at 10 ug/cm2 relative to control
Spodoptera litura [12] = test: Insecticidal activity against pupal stage of Spodoptera litura in compound-treated castor leaves assessed as pupal mortality at 5 ug/cm2 relative to control
Spodoptera litura [13] = test: Insecticidal activity against pupal stage of Spodoptera litura in compound-treated castor leaves assessed as pupal mortality at 10 ug/cm2 relative to control
Spodoptera litura [14] = test: Insecticidal activity against pupal stage of Spodoptera litura in compound-treated castor leaves assessed as pupal weight at 5 ug/cm2 (reference value: 302.4 +/- 5.9 mg)
Spodoptera litura [15] = test: Insecticidal activity against pupal stage of Spodoptera litura in compound-treated castor leaves assessed as pupal weight at 10 ug/cm2 (reference value: 302.4 +/- 5.9 mg)
Spodoptera litura [16] = test: Insecticidal activity against pupal stage of Spodoptera litura in compound-treated castor leaves assessed as pupal duration time at 5 ug/cm2 (reference value: 9.2 +/- 0.74 days)
Spodoptera litura [17] = test: Insecticidal activity against pupal stage of Spodoptera litura in compound-treated castor leaves assessed as pupal duration time at 10 ug/cm2 (reference value: 9.2 +/- 0.74 days)
Spodoptera litura [18] = test: Insecticidal activity against third-instar larval stage of Spodoptera litura in compound-treated castor leaves assessed as larval mortality at 5 ug/cm2 relative to control
Spodoptera litura [19] = test: Insecticidal activity against third-instar larval stage of Spodoptera litura in compound-treated castor leaves assessed as larval mortality at 10 ug/cm2 relative to control
Spodoptera litura [20] = test: Insecticidal activity against third-instar larval stage of Spodoptera litura in compound-treated castor leaves assessed as total larval duration time at 5 ug/cm2 (reference value: 12.4 +/- 0.48 days)
Spodoptera litura [21] = test: Insecticidal activity against third-instar larval stage of Spodoptera litura in compound-treated castor leaves assessed as total larval duration time at 10 ug/cm2 (reference value: 12.4 +/- 0.48 days)
Earias vittella [22] = test: Insecticidal activity against female adult Earias vitella assessed as adult longevity time at 5 ug/cm3 administered through artificial diet containing Abelmoschus esculentus seed powder (reference value: 8.6 +/- 0.48 days)
Earias vittella [23] = test: Insecticidal activity against female adult Earias vitella assessed as adult longevity time at 10 ug/cm3 administered through artificial diet containing Abelmoschus esculentus seed powder (reference value: 8.6 +/- 0.48 days)
Earias vittella [24] = test: Insecticidal activity against male adult Earias vitella assessed as adult longevity time at 5 ug/cm3 administered through artificial diet containing Abelmoschus esculentus seed powder (reference value: 8.2 +/- 0.4 days)
Earias vittella [25] = test: Insecticidal activity against male adult Earias vitella assessed as adult longevity time at 10 ug/cm3 administered through artificial diet containing Abelmoschus esculentus seed powder (reference value: 8.2 +/- 0.4 days)
Earias vittella [26] = test: Insecticidal activity against adult Earias vitella assessed as adult deformity at 10 ug/cm3 administered through artificial diet containing Abelmoschus esculentus seed powder (reference value: 4%)
Earias vittella [27] = test: Insecticidal activity against adult Earias vitella assessed as adult deformity at 5 ug/cm3 administered through artificial diet containing Abelmoschus esculentus seed powder (reference value: 4%)
Earias vittella [28] = test: Insecticidal activity against adult Earias vitella assessed as adult emergence at 5 ug/cm3 administered through artificial diet containing Abelmoschus esculentus seed powder (reference value: 88%)
Earias vittella [29] = test: Insecticidal activity against adult Earias vitella assessed as adult emergence at 10 ug/cm3 administered through artificial diet containing Abelmoschus esculentus seed powder (reference value: 88%)
Earias vittella [30] = test: Insecticidal activity against pupal stage of Earias vitella assessed as pupal mortality at 5 ug/cm3 administered through artificial diet containing Abelmoschus esculentus seed powder (reference value: 8%)
Earias vittella [31] = test: Insecticidal activity against pupal stage of Earias vitella assessed as pupal mortality at 10 ug/cm3 administered through artificial diet containing Abelmoschus esculentus seed powder (reference value: 8%)
Earias vittella [32] = test: Insecticidal activity against pupal stage of Earias vitella assessed as pupal weight at 5 ug/cm3 administered through artificial diet containing Abelmoschus esculentus seed powder (reference value: 88.2 +/- 4.01 mg)
Earias vittella [33] = test: Insecticidal activity against pupal stage of Earias vitella assessed as pupal weight at 10 ug/cm3 administered through artificial diet containing Abelmoschus esculentus seed powder (reference value: 88.2 +/- 4.01 mg)
Earias vittella [34] = test: Insecticidal activity against pupal stage of Earias vitella assessed as pupal duration time at 5 ug/cm3 administered through artificial diet containing Abelmoschus esculentus seed powder (reference value: 6.4 +/- 0.21 days)
Earias vittella [35] = test: Antifeedant activity against third-instar larval stage of Earias vitella assessed as decrease in diet consumption at 5 ug/cm3 administered through artificial diet containing Abelmoschus esculentus seed powder after 24 hr relative to acetone-treated control; parameters: scale not given: the % may be the effect or the level left
In short: (§2)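 Artificial diet was modified Klein medium with bhendi (Abelmoschus esculentus) seed powder in place of alfalfa. Compound in acetone was mixed into bhendi meal 12 h before diet preparation so the solvent evaporated. One 3 g diet cube was given to five freshly molted third-instar larvae in a muslin-covered container. After 24 h the cubes were weighed. %AF = 100 − (treated/control)×100.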

Earias vittella [36] = test: Antifeedant activity against third-instar larval stage of Earias vitella assessed as decrease in diet consumption at 10 ug/cm3 administered through artificial diet containing Abelmoschus esculentus seed powder after 24 hr relative to acetone-treated control; parameters: scale not given: the % may be the effect or the level left; in short: as §2
Earias vittella [37] = test: Insecticidal activity against pupal stage of Earias vitella assessed as pupal duration time at 10 ug/cm3 administered through artificial diet containing Abelmoschus esculentus seed powder (reference value: 6.4 +/- 0.21 days)
Earias vittella [38] = test: Insecticidal activity against third-instar larval stage of Earias vitella assessed as larval mortality at 10 ug/cm3 administered through artificial diet containing Abelmoschus esculentus seed powder (reference value: 4%)
Earias vittella [39] = test: Insecticidal activity against third-instar larval stage of Earias vitella assessed as larval mortality at 5 ug/cm3 administered through artificial diet containing Abelmoschus esculentus seed powder (reference value: 4%)
Earias vittella [40] = test: Insecticidal activity against third-instar larval stage of Earias vitella assessed as total larval duration time at 5 ug/cm3 administered through artificial diet containing Abelmoschus esculentus seed powder (reference value: 8.2 +/- 0.48 days)

Compound	Time (Earias vittella [1]) [days]	Activity (Spodoptera litura [2]) [%]	Activity (Spodoptera litura [3]) [%]	Time (Spodoptera litura [4]) [days]	Time (Spodoptera litura [5]) [days]	Time (Spodoptera litura [6]) [days]	Time (Spodoptera litura [7]) [days]	Activity (Spodoptera litura [8]) [%]	Activity (Spodoptera litura [9]) [%]	Activity (Spodoptera litura [10]) [%]	Activity (Spodoptera litura [11]) [%]	mortality at 5 µg/cm2 (Spodoptera litura [12]) [%]	mortality at 10 µg/cm2 (Spodoptera litura [13]) [%]	Activity (Spodoptera litura [14]) [mg]	Activity (Spodoptera litura [15]) [mg]	Time (Spodoptera litura [16]) [days]	Time (Spodoptera litura [17]) [days]	mortality at 5 µg/cm2 (Spodoptera litura [18]) [%]	mortality at 10 µg/cm2 (Spodoptera litura [19]) [%]	Time (Spodoptera litura [20]) [days]	also measured
CC(=O)OC[C@@]12[C@@H](OC(C)=O)C[C@@H](C)[C@](C)([C@@H]3C[C@H]4CC(O)O[C@H]4O3)[C@H]1CC[C@H](OC(C)=O)[C@]21CO1 (stereo not given in full) [15-HYDROXYEPICARYOPTIN]	10.2	74	78	7.4	7	8	7.5	7.2	9.6	70.4	62.4	22.5	27.6	272.2	258.8	10.8	11.6	20	32	13.5	Time (Spodoptera litura [21]): 14.2 days; Time (Earias vittella [22]): 6.8 days; Time (Earias vittella [23]): 6.6 days; Time (Earias vittella [24]): 6.6 days; Time (Earias vittella [25]): 6.2 days; Activity (Earias vittella [26]): 4%; Activity (Earias vittella [27]): 4%; Activity (Earias vittella [28]): 68%; Activity (Earias vittella [29]): 62%; mortality (Earias vittella [30]): 28%; mortality (Earias vittella [31]): 34%; Activity (Earias vittella [32]): 58 mg; Activity (Earias vittella [33]): 57.2 mg; Time (Earias vittella [34]): 9 days; Activity (Earias vittella [35]): 62.15%; Activity (Earias vittella [36]): 71.84%; Time (Earias vittella [37]): 9.6 days; mortality (Earias vittella [38]): 8%; mortality (Earias vittella [39]): 8%; Time (Earias vittella [40]): 9.8 days
CC[C@@](C)(OC(C)=O)C(=O)O[C@H]1[C@H](O)C[C@@H]2[C@@](C)([C@@H]3C[C@H]4C=CO[C@H]4O3)[C@H](C)C[C@H](OC(C)=O)[C@@]2(COC(C)=O)[C@@]12CO2 [CLERODENDRIN B]	11.2	76.5	84.9	6.4	5.2	6.8	6.2	12	16.8	59.2	46.4	29.4	37	240	220.2	12	13	32	44	14.5	Time (Spodoptera litura [21]): 15.8 days; Time (Earias vittella [22]): 5.8 days; Time (Earias vittella [23]): 4.8 days; Time (Earias vittella [24]): 5.4 days; Time (Earias vittella [25]): 4.6 days; Activity (Earias vittella [26]): 16%; Activity (Earias vittella [27]): 8%; Activity (Earias vittella [28]): 52.5%; Activity (Earias vittella [29]): 44%; mortality (Earias vittella [30]): 40%; mortality (Earias vittella [31]): 42.5%; Activity (Earias vittella [32]): 55 mg; Activity (Earias vittella [33]): 50.4 mg; Time (Earias vittella [34]): 10 days; Activity (Earias vittella [35]): 74.85%; Activity (Earias vittella [36]): 82.14%; Time (Earias vittella [37]): 12.2 days; mortality (Earias vittella [38]): 20%; mortality (Earias vittella [39]): 15%; Time (Earias vittella [40]): 10.6 days
